Measured values taken from ChEMBL document CHEMBL1141660, “Synthesis and antimycobacterial evaluation of substituted pyrazinecarboxamides” (Eur J Med Chem, 2008).
Converted amounts (≈) assume the structure as drawn.

Test system: not listed separately
Assay: Inhibition of photosynthetic electron transport in Spinacia oleracea chloroplasts assessed as photoreduction of 2,6-dicholorophenol-indophenol measured by decrease in oxygen evolution rate
Type: functional
Conditions: not given
In short: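 Chloroplast suspension (chlorophyll 30 mg/L) in 0.02 mol/L phosphate buffer, pH 7.2, with 0.4 mol/L sucrose, 0.005 mol/L MgCl2 and 0.015 mol/L NaCl. Samples were lit by a halogen lamp (~100 W/m², 10 cm, 4-cm water filter) at 22 °C. Electron transport was followed as DCPIP photoreduction. IC50 is the molar concentration halving oxygen evolution versus the untreated control.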
Cc1ccc(NC(=O)c2cnc(C(C)(C)C)c(Cl)n2)cc1 gave an IC50 of 73 µM.
For Cc1ccc(NC(=O)c2cnccn2)cc1, the IC50 was 1480 µM.
O=C(Nc1cc(O)ccc1Cl)c1cncc(Cl)n1 showed an IC50 of 624 µM.
With CC(C)(C)c1ncc(C(=O)Nc2ccc(F)cc2)nc1Cl the IC50 was 103 µM.
For CC(C)(C)c1ncc(C(=O)Nc2cccc(C(F)(F)F)c2)nc1Cl, the IC50 was 173 µM.
With O=C(Nc1ccc(F)cc1)c1cncc(Cl)n1 the IC50 was 384 µM.
O=C(Nc1cccc(C(F)(F)F)c1)c1cncc(Cl)n1 gave an IC50 of 229 µM.
For Cc1ccc(NC(=O)c2cncc(Cl)n2)cc1, the IC50 was 1520 µM.
CC(C)(C)c1cnc(C(=O)Nc2ccc(F)cc2)cn1 showed an IC50 of 524 µM.
With O=C(Nc1cc(O)ccc1Cl)c1cnccn1 the IC50 was 722 µM.
Work on O=C(Nc1ccc(F)cc1)c1cnccn1 yielded an IC50 of 480 µM.
O=C(Nc1ccccc1C(F)(F)F)c1cnccn1 showed an IC50 of 376 µM.
With CC(C)(C)c1cnc(C(=O)Nc2ccccc2C(F)(F)F)cn1 the IC50 was 55 µM.
Cc1ccc(NC(=O)c2cnc(C(C)(C)C)cn2)cc1 gave an IC50 of 164 µM.
For O=C(Nc1cccc(C(F)(F)F)c1)c1cnccn1, the IC50 was 130 µM.
Work on CC(C)(C)c1ncc(C(=O)Nc2ccccc2C(F)(F)F)nc1Cl yielded an IC50 of 205 µM.
Molecule O=C(Nc1ccccc1C(F)(F)F)c1cncc(Cl)n1 has an IC50 of 557 µM.
Molecule CC(C)(C)c1ncc(C(=O)Nc2cc(O)ccc2Cl)nc1Cl has an IC50 of 625 µM.
Molecule CC(C)(C)c1cnc(C(=O)Nc2cccc(C(F)(F)F)c2)cn1 has an IC50 of 283 µM.
For CN(C)C(=O)Nc1ccc(Cl)c(Cl)c1 [DCMU], the IC50 was 1.9 µM.

Test system: Trichophyton mentagrophytes
Assay: Antifungal activity against Trichophyton mentagrophytes after 120 hrs
Type: functional
Conditions: not given
Work on CC(C)(C)c1cnc(C(=O)Nc2cccc(C(F)(F)F)c2)cn1 yielded an MIC of 62.5 µM (≈ 20.2 µg/mL).

Test system: Trichophyton mentagrophytes
Assay: Antifungal activity against Trichophyton mentagrophytes after 72 hrs
Type: functional
Conditions: not given
Work on CC(C)(C)c1cnc(C(=O)Nc2cccc(C(F)(F)F)c2)cn1 yielded an MIC of 62.5 µM (≈ 20.2 µg/mL).

Test system: Chlorella vulgaris
Assay: Antialagal activity against Chlorella vulgaris Beji assessed as reduction in chlorophyll content after 7 days at 0.83 to 100 umol/L
Type: functional
Parameters: scale not given: the % may be the effect or the level left
Conditions: not given
In short: (§1)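 Chlorella cultures with compound added from DMSO (final ≤0.25%), against controls carrying the same DMSO level. Chlorophyll content was read relative to the control. Results are given either as IC50 (concentration giving a 50% drop in chlorophyll) or as percent of control across the 0.83–100 concentration range, with S.D.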
For Cc1ccc(NC(=O)c2cnc(C(C)(C)C)c(Cl)n2)cc1, the Activity was 92.9%.
For O=C(Nc1cc(O)ccc1Cl)c1cncc(Cl)n1, the Activity was 103%.
In the case of CC(C)(C)c1ncc(C(=O)Nc2ccc(F)cc2)nc1Cl, the Activity is reported as 101.6%.
CC(C)(C)c1ncc(C(=O)Nc2cccc(C(F)(F)F)c2)nc1Cl showed an Activity of 90.1%.
For CC(C)(C)c1cnc(C(=O)Nc2cc(O)ccc2Cl)cn1, the Activity was 122%.
CC(C)(C)c1cnc(C(=O)Nc2ccc(F)cc2)cn1 showed an Activity of 94.5%.
O=C(Nc1cc(O)ccc1Cl)c1cnccn1 gave an Activity of 97.1%.
In the case of O=C(Nc1ccc(F)cc1)c1cnccn1, the Activity is reported as 89.9%.
O=C(Nc1ccccc1C(F)(F)F)c1cnccn1 gave an Activity of 91.7%.
With Cc1ccc(NC(=O)c2cnc(C(C)(C)C)cn2)cc1 the Activity was 91.8%.
Work on O=C(Nc1cccc(C(F)(F)F)c1)c1cnccn1 yielded an Activity of 91.5%.
For CC(C)(C)c1ncc(C(=O)Nc2ccccc2C(F)(F)F)nc1Cl, the Activity was 94.4%.
In the case of O=C(Nc1ccccc1C(F)(F)F)c1cncc(Cl)n1, the Activity is reported as 87.8%.
Molecule CC(C)(C)c1ncc(C(=O)Nc2cc(O)ccc2Cl)nc1Cl has an Activity of 98%.
For CC(C)(C)c1cnc(C(=O)Nc2cccc(C(F)(F)F)c2)cn1, the Activity was 85.2%.

Test system: Chlorella vulgaris
Assay: Antialagal activity against Chlorella vulgaris Beji assessed as reduction in chlorophyll content after 7 days
Type: functional, organism-based
Conditions: 168 h
In short: as §1
For Cc1ccc(NC(=O)c2cnccn2)cc1, the IC50 was 70.9 µM.
With O=C(Nc1ccc(F)cc1)c1cncc(Cl)n1 the IC50 was 32.3 µM.
O=C(Nc1cccc(C(F)(F)F)c1)c1cncc(Cl)n1 showed an IC50 of 12.1 µM.
Cc1ccc(NC(=O)c2cncc(Cl)n2)cc1 gave an IC50 of 37.4 µM.
Molecule CC(C)(C)c1cnc(C(=O)Nc2ccccc2C(F)(F)F)cn1 has an IC50 of 32.9 µM.
With CN(C)C(=O)Nc1ccc(Cl)c(Cl)c1 [DCMU] the IC50 was 7.3 µM.

Test system: not listed separately
Assay: Selectivity index, ratio of MIC Mycobacterium tuberculosis H37Rv ATCC 27294 to IC50 for african green monkey Vero cells
Type: functional
Conditions: not given
Molecule CC(C)(C)c1ncc(C(=O)Nc2cccc(C(F)(F)F)c2)nc1Cl has a Ratio of over 3.2.
O=C(Nc1cccc(C(F)(F)F)c1)c1cnccn1 gave a Ratio of over 10.

Test system: Mycobacterium tuberculosis
Assay: Antimicrobial activity against Mycobacterium tuberculosis H37Rv ATCC 27294 by microplate alamar blue assay
Type: functional
Conditions: not given
With CC(C)(C)c1ncc(C(=O)Nc2cccc(C(F)(F)F)c2)nc1Cl the MIC was 3.13 µg/mL (≈ 8.75 µM).
Molecule O=C(Nc1cccc(C(F)(F)F)c1)c1cnccn1 has an MIC of 6.25 µg/mL (≈ 23.4 µM).
Work on NC(=O)c1cnccn1 [PYRAZINAMIDE] yielded an MIC of 12.5 µg/mL (≈ 102 µM).

Test system: Vero
Assay: Cytotoxicity against african green monkey Vero cells after 72 hrs by MTT assay
Type: cell-based
Conditions: Chlorocebus sabaeus
In short: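 Secondary screen in VERO cells. Viability was read with the CellTiter 96 non-radioactive cell proliferation assay.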
CC(C)(C)c1ncc(C(=O)Nc2cccc(C(F)(F)F)c2)nc1Cl showed an IC50 of over 10 µg/mL.
Molecule O=C(Nc1cccc(C(F)(F)F)c1)c1cnccn1 has an IC50 of over 62.5 µg/mL.

Test system: Mycobacterium tuberculosis
Assay: Antimicrobial activity against Mycobacterium tuberculosis H37Rv ATCC 27294 at 6.25 ug/mL by microplate alamar blue assay
Type: functional
Conditions: not given
In the case of Cc1ccc(NC(=O)c2cnc(C(C)(C)C)c(Cl)n2)cc1, the inhibition at 6.25 µg/mL is reported as 0%.
In the case of Cc1ccc(NC(=O)c2cnccn2)cc1, the inhibition at 6.25 µg/mL is reported as 86%.
O=C(Nc1cc(O)ccc1Cl)c1cncc(Cl)n1 showed an inhibition at 6.25 µg/mL of 15%.
For CC(C)(C)c1ncc(C(=O)Nc2ccc(F)cc2)nc1Cl, the inhibition at 6.25 µg/mL was 15%.
CC(C)(C)c1ncc(C(=O)Nc2cccc(C(F)(F)F)c2)nc1Cl showed an inhibition at 6.25 µg/mL of 95%.
For O=C(Nc1ccc(F)cc1)c1cncc(Cl)n1, the inhibition at 6.25 µg/mL was 44%.
Molecule O=C(Nc1cccc(C(F)(F)F)c1)c1cncc(Cl)n1 has an inhibition at 6.25 µg/mL of 77%.
With Cc1ccc(NC(=O)c2cncc(Cl)n2)cc1 the inhibition at 6.25 µg/mL was 71%.
Molecule CC(C)(C)c1cnc(C(=O)Nc2cc(O)ccc2Cl)cn1 has an inhibition at 6.25 µg/mL of 0%.
Molecule CC(C)(C)c1cnc(C(=O)Nc2ccc(F)cc2)cn1 has an inhibition at 6.25 µg/mL of 25%.
O=C(Nc1cc(O)ccc1Cl)c1cnccn1 showed an inhibition at 6.25 µg/mL of 0%.
With O=C(Nc1ccc(F)cc1)c1cnccn1 the inhibition at 6.25 µg/mL was 0%.
For O=C(Nc1ccccc1C(F)(F)F)c1cnccn1, the inhibition at 6.25 µg/mL was 31%.
In the case of CC(C)(C)c1cnc(C(=O)Nc2ccccc2C(F)(F)F)cn1, the inhibition at 6.25 µg/mL is reported as 7%.
Molecule Cc1ccc(NC(=O)c2cnc(C(C)(C)C)cn2)cc1 has an inhibition at 6.25 µg/mL of 61%.
O=C(Nc1cccc(C(F)(F)F)c1)c1cnccn1 gave an inhibition at 6.25 µg/mL of 99%.
In the case of CC(C)(C)c1ncc(C(=O)Nc2ccccc2C(F)(F)F)nc1Cl, the inhibition at 6.25 µg/mL is reported as 6%.
With O=C(Nc1ccccc1C(F)(F)F)c1cncc(Cl)n1 the inhibition at 6.25 µg/mL was 26%.
Molecule CC(C)(C)c1ncc(C(=O)Nc2cc(O)ccc2Cl)nc1Cl has an inhibition at 6.25 µg/mL of 0%.
Molecule CC(C)(C)c1cnc(C(=O)Nc2cccc(C(F)(F)F)c2)cn1 has an inhibition at 6.25 µg/mL of 23%.
